Target: T1, wild-type mouse Shp2 catalytic domain (Mus musculus, UniProt P35235)
T1 sequence (P35235 224-539): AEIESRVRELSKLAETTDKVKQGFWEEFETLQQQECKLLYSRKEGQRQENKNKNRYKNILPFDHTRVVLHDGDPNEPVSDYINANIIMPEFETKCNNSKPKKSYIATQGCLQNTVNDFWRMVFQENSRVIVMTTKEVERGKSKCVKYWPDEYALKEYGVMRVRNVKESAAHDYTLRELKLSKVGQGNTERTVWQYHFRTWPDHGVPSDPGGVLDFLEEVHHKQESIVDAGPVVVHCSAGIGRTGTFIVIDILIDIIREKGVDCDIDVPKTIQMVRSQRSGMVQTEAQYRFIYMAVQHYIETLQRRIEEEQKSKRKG
Test: PTP inhibition assay with pNPP, wild-type Shp2 catalytic domain
Type: biochemical
Conditions: 120 min incubation
Procedure, shortened: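 Catalytic-domain PTP (50 nM) was preincubated with test compound or vehicle for 120 min at 37 °C in PTP buffer (50 mM 3,3-dimethyl glutarate pH 7.0, 1 mM EDTA, 50 mM NaCl). It was then assayed at 37 °C with pNPP at the enzyme's previously determined KM, quenched with 5 M NaOH and read at 405 nm. Activity was normalized to controls, and IC50 came from a four-parameter logistic fit. For Shp2, β-mercaptoethanol (250 μM–1 mM) was also tested at 500 nM compound.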

fluorescein was tested, and the “Shp2 inhibition (structure–activity comparison, Figure 2A)” value was “lack of Shp2 inhibition”.

— paper PMC4303306 (Biochemistry, 2014)
